Test results reported in ChEMBL document CHEMBL1138812, “Synthesis and antiviral evaluation of polyhalogenated imidazole nucleosides: dimensional analogues of 2,5,6-trichloro-1-(beta-D-ribofuranosyl)benzimidazole” (J Med Chem, 2004).

What was measured:
[1] = test system: Human betaherpesvirus 5; experiment: Concentration required to inhibit plaque formation in human cytomegalovirus cultures was determined; type: functional, organism-based
In short: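 HFF monolayers infected with about 100 pfu/cm² of HCMV Towne strain (plaque-purified P₀). After adsorption, compound (10 mg/mL DMSO stock, diluted in medium) added at four to eight concentrations in duplicate wells. After 7–10 days at 37 °C, cells fixed and stained with crystal violet and plaques counted microscopically. Percent plaque reduction versus drug-free wells, IC50 by regression against log concentration.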

[2] = test system: KB; experiment: Concentration required to inhibit KB cell line growth was determined by crystal violet staining method; type: functional, cell-based; details: Homo sapiens
In short: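 KB cells, 3000–5000 per well, incubated overnight at 37 °C, then compound added at six to eight concentrations in quadruplicate. Grown 48 h at 37 °C under CO2 (two population doublings), fixed in 95% ethanol, stained with 0.1% crystal violet, dye eluted with acidified ethanol, absorbance 570 nm. IC50 taken from linear regression of percent inhibition against log concentration.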

[3] = test system: Human alphaherpesvirus 1; experiment: Inhibitory activity against herpes simplex virus type-1 cultures was determined by ELISA assay; type: functional, organism-based
In short: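 BSC-1 cells, 10000 per well in MEM(E) with 10% calf serum, incubated overnight at 37 °C. Drug added in quadruplicate with HSV-1 (KOS) at 100 pfu/well and incubated 3 days at 37 °C. Plates blocked, probed with HRP-conjugated rabbit anti-HSV-1 and developed with TMB; reaction stopped with H2SO4 and read at 450/570 nm. Percent absorbance reduction versus virus-only wells, IC50 by regression.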

[4] = test system: HFF; experiment: Concentration required to inhibit stationary human HFF cell line growth was determined by microscopy examination; type: functional, cell-based
In short: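 Toxicity judged by microscopic inspection of uninfected stationary HFF cells in the HCMV plaque assay, scored at the time plaques were counted. Results come from duplicate experiments. IC50 from linear regression of percent inhibition against log concentration.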

SMILES | IC50 [1] [µM] | IC50 [2] [µM] | IC50 [3] [µM] | IC50 [4] [µM]
Clc1nc(Br)[nH]c1Cl | 41 | – | – | > 100
OC[C@H]1OC(n2cnc(Cl)c2Cl)[C@H](O)[C@@H]1O (some centres not stated) | > 100 | > 100 | > 100 | > 100
OC[C@H]1O[C@@H](n2c(Br)nc3cc(Cl)c(Cl)cc32)[C@H](O)[C@@H]1O | 0.7 | > 100 | – | –
OCC(CO)OCn1c(Br)nc(Cl)c1Cl | > 100 | > 100 | > 100 | > 100
OC[C@H]1O[C@@H](n2c(Br)nc(Br)c2Br)[C@H](O)[C@@H]1O | 30 | 65 | 60 | 100
OC[C@H]1O[C@@H](n2c(Cl)nc(Cl)c2Cl)[C@H](O)[C@H]1O | > 100 | > 100 | 50 | > 100
OC[C@H]1OC(n2c(Cl)nc3cc4cc(Cl)c(Cl)cc4nc32)[C@H](O)[C@@H]1O (some centres not stated) | 18 | – | 90 | –
OC[C@H]1O[C@@H](n2c(Br)nc(Br)c2Br)[C@H](O)[C@H]1O | > 100 | > 100 | > 100 | > 100
OC[C@H]1O[C@@H](n2c(Br)nc(Cl)c2Cl)[C@H](O)[C@@H]1O | > 100 | > 100 | > 100 | > 100
OC[C@H]1OC(n2cnc(Br)c2Br)[C@H](O)[C@@H]1O (some centres not stated) | > 100 | > 100 | > 100 | > 100
OC[C@H]1OC(n2c(Cl)nc3nc4cc(Cl)c(Cl)cc4cc32)[C@H](O)[C@@H]1O (some centres not stated) | 2 | – | 70 | –
OCCOCn1c(Cl)nc(Cl)c1Cl | > 100 | 25 | 35 | 45
Clc1nc(Cl)c(Cl)[nH]1 | 30 | – | – | 75
OCC(CO)OCn1c(Cl)nc(Cl)c1Cl | > 100 | 25 | 30 | > 100
OC[C@H]1O[C@@H](n2cnc3cc(Cl)c(Cl)cc32)[C@@H](O)[C@H]1O | 42 | 36 | 30 | 24
OC[C@H]1O[C@@H](n2c(Cl)nc3cc(Cl)c(Cl)cc32)[C@H](O)[C@@H]1O | – | > 100 | – | –
OCCOCn1c(Br)nc(Cl)c1Cl | > 100 | > 100 | > 100 | > 100

Now from value to molecule, other results behind:

IC50 [1] [µM] | IC50 [2] [µM] | IC50 [3] [µM] | SMILES | IC50 [4] [µM]
32 | 90 | > 100 | OCC1OC(n2c(Br)nc(Br)c2Br)[C@@H](O)C1O (some centres not stated) | > 100
37 | – | – | Brc1nc(Br)c(Br)[nH]1 | 75
2 | – | – | OC[C@H]1OC(n2c(Cl)nc3cc4cc(Cl)c(Cl)cc4cc32)[C@H](O)[C@@H]1O (some centres not stated) | –
> 100 | > 100 | > 100 | OCC(CO)OCn1c(Br)nc(Br)c1Br | > 100
> 100 | > 100 | > 100 | OC[C@H]1O[C@@H](n2c(Br)nc(Cl)c2Cl)[C@H](O)[C@H]1O | > 100
> 100 | > 100 | > 100 | OCCOCn1c(Br)nc(Br)c1Br | > 100
> 100 | > 100 | > 100 | OCC1OC(n2c(Br)nc(Cl)c2Cl)[C@@H](O)C1O (some centres not stated) | > 100
> 100 | > 100 | > 100 | OC[C@H]1O[C@@H](n2c(Cl)nc(Cl)c2Cl)[C@H](O)[C@@H]1O | > 100
